{
  "source": "ChEMBL document CHEMBL1130014",
  "about": "“Mixed bis(thiosemicarbazone) ligands for the preparation of copper radiopharmaceuticals: synthesis and evaluation of tetradentate ligands containing two dissimilar thiosemicarbazone functions” (J Med Chem, 1997)",
  "key": {"[1]": {"species_on_record": "Rattus norvegicus", "assay": "[…] uptake of compound was determined in rat brain at 5 min following femoral injection of radiotracer", "type": "functional", "how_it_was_run": "(§1)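 Sprague–Dawley rats under ether anesthesia received the ⁶⁷Cu complex (~2 µCi in 0.2 mL) into the femoral vein. Dosing solution was saline with ca. 5% ethanol and ≤0.5% DMSO, filtered at 0.2 µm, with radiochemical purity by silica TLC (ethanol). Organ radioactivity is expressed as % injected dose per organ. Mean ± SD, three rats per time point.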"}, "[2]": {"species_on_record": "Rattus norvegicus", "assay": "[…] uptake of compound was determined in rat brain at 1 min following femoral injection of radiotracer", "type": "functional", "how_it_was_run": "as §1"}, "[3]": {"species_on_record": "Rattus norvegicus", "assay": "[…] uptake of compound was determined in rat heart at 5 min following femoral injection of radiotracer", "type": "functional, Myocardium", "how_it_was_run": "as §1"}, "[4]": {"species_on_record": "Rattus norvegicus", "assay": "[…] uptake of compound was determined in rat brain at 120 min following femoral injection of radiotracer", "type": "functional", "how_it_was_run": "as §1"}, "[5]": {"species_on_record": "Rattus norvegicus", "assay": "[…] uptake of compound was determined in rat heart at 120 min following femoral injection of radiotracer", "type": "functional, Myocardium", "how_it_was_run": "as §1"}, "[6]": {"species_on_record": "Rattus norvegicus", "assay": "[…] uptake of compound was determined in rat heart at 1 min following femoral injection of radiotracer", "type": "functional, Myocardium", "how_it_was_run": "as §1"}, "[7]": {"biological_target": "Serum albumin (Canis lupus familiaris) (UniProt P49822)", "sequence (P49822 whole entry, looked up)": "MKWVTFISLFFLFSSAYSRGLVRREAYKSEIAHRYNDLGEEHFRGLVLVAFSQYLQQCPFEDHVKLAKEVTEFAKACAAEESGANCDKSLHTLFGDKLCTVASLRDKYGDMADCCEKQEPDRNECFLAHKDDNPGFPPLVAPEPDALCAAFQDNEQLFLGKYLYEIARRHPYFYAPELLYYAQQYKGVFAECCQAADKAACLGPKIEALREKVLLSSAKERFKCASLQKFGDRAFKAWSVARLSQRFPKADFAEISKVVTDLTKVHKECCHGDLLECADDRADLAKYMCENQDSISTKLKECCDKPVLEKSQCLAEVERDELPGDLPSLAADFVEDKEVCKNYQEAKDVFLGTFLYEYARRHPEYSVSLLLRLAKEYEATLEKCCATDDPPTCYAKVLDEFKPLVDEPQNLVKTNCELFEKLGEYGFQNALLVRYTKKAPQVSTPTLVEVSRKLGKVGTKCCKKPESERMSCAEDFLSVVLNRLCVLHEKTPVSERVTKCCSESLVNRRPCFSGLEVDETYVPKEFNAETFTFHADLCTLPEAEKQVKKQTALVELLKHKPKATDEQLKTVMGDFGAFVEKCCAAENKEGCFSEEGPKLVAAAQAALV", "assay": "Binding of compound in order to assess the amount of free (non-albumin-associated) radiotracer present in solutions of dog serum albumin (35 mg/mL saline)"}, "[8]": {"biological_target": "Albumin (Homo sapiens, UniProt P02768)", "sequence (P02768 whole entry)": "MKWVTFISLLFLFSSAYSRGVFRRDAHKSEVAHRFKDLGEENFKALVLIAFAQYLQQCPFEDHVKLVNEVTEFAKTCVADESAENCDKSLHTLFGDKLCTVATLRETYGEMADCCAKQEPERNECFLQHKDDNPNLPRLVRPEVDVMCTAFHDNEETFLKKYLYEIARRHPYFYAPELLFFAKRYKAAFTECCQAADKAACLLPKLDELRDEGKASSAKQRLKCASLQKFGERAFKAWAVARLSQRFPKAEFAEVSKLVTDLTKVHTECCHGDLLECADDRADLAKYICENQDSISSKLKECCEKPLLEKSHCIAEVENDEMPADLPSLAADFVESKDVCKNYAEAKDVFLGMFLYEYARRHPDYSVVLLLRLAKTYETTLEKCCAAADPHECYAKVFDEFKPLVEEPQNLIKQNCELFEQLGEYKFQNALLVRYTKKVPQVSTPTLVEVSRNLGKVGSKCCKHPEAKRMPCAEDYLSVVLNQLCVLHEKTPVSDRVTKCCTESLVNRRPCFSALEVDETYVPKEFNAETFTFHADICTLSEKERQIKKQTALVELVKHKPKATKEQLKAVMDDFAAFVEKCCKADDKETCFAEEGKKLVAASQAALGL", "assay": "Binding of compound in order to assess the amount of free (non-albumin-associated) radiotracer present in solutions of human serum albumin (35 mg/mL saline)", "how_it_was_run": "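⁶⁷Cu complex (1–2 µL per 1 mL) mixed into freshly prepared albumin in normal saline. Within 2 min, loaded into 30,000 Da NMWL centrifugal ultrafilters and spun at once at 1000g, 20 min, 20 °C, 45° fixed-angle rotor. Filtrate and unfiltered solution γ-counted. Free % is the protein filtrate/unfiltered ratio divided by the same ratio in protein-free saline, ×100. Mean ± SD of 6–12 measurements.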"}},
  "data": [
    {"molecule": "CC(/C=N/N=C(\\S)N(C)C)=N\\N=C(\\N)S", "values": [
      {"measurement": "Dose", "setting": "[1]", "result": 1.97, "unit": "%"},
      {"measurement": "Dose", "setting": "[2]", "result": 2.79, "unit": "%"},
      {"measurement": "Dose", "setting": "[3]", "result": 1.23, "unit": "%"},
      {"measurement": "Dose", "setting": "[4]", "result": 1.98, "unit": "%"},
      {"measurement": "Dose", "setting": "[5]", "result": 1.05, "unit": "%"},
      {"measurement": "Dose", "setting": "[6]", "result": 1.59, "unit": "%"}
    ]},
    {"molecule": "Copper complex of Propane-1,2-diylidene-N-thiourea-N-amino-methylaminomethanethione [listing 1 of 2 here]", "values": [
      {"measurement": "Free complex", "setting": "[7]", "result": 46.5, "unit": "%"},
      {"measurement": "Free complex", "setting": "[8]", "result": 8.6, "unit": "%"}
    ]},
    {"molecule": "C/N=C(\\S)N/N=C/C(C)=N/N=C(/N)S", "values": [
      {"measurement": "Dose", "setting": "[1]", "result": 1.37, "unit": "%"},
      {"measurement": "Dose", "setting": "[2]", "result": 1.4, "unit": "%"},
      {"measurement": "Dose", "setting": "[3]", "result": 2.44, "unit": "%"},
      {"measurement": "Dose", "setting": "[4]", "result": 1.1, "unit": "%"},
      {"measurement": "Dose", "setting": "[5]", "result": 2.03, "unit": "%"},
      {"measurement": "Dose", "setting": "[6]", "result": 2.73, "unit": "%"}
    ]},
    {"molecule": "CC(/C=N/N=C(\\S)N(C)C)=N\\N=C(/S)N(C)C", "values": [
      {"measurement": "Dose", "setting": "[1]", "result": 2.2, "unit": "%"},
      {"measurement": "Dose", "setting": "[2]", "result": 3.1, "unit": "%"},
      {"measurement": "Dose", "setting": "[3]", "result": 0.43, "unit": "%"},
      {"measurement": "Dose", "setting": "[6]", "result": 0.97, "unit": "%"}
    ]},
    {"molecule": "Copper complex of Propane-1,2-diylidene-N-amino-methylaminomethanethione-N-amino-dimethylaminomethanethione", "values": [
      {"measurement": "Free complex", "setting": "[7]", "result": 25.7, "unit": "%"},
      {"measurement": "Free complex", "setting": "[8]", "result": 5.4, "unit": "%"}
    ]},
    {"molecule": "CC(/C=N/N=C(/N)S)=N\\N=C(\\N)S", "note": "[PYRUVALDEHYDE BIS(THIOSEMICARBAZONE)(PTS)]", "values": [
      {"measurement": "Dose", "setting": "[1]", "result": 0.29, "unit": "%"},
      {"measurement": "Dose", "setting": "[2]", "result": 0.46, "unit": "%"},
      {"measurement": "Dose", "setting": "[3]", "result": 2.3, "unit": "%"},
      {"measurement": "Dose", "setting": "[6]", "result": 2.8, "unit": "%"}
    ]},
    {"molecule": "Copper complex of Propane-1,2-diylidene-N-thiourea-N-amino-dimethylaminomethanethione", "values": [
      {"measurement": "Free complex", "setting": "[7]", "result": 57.6, "unit": "%"},
      {"measurement": "Free complex", "setting": "[8]", "result": 17.2, "unit": "%"}
    ]},
    {"molecule": "C/N=C(\\S)N/N=C(C)/C=N/N=C(\\S)N(C)C", "values": [
      {"measurement": "Dose", "setting": "[1]", "result": 1.8, "unit": "%"},
      {"measurement": "Dose", "setting": "[2]", "result": 2.76, "unit": "%"},
      {"measurement": "Dose", "setting": "[3]", "result": 1.27, "unit": "%"},
      {"measurement": "Dose", "setting": "[4]", "result": 1.63, "unit": "%"},
      {"measurement": "Dose", "setting": "[5]", "result": 0.89, "unit": "%"},
      {"measurement": "Dose", "setting": "[6]", "result": 1.43, "unit": "%"}
    ]},
    {"molecule": "C/N=C(\\S)N/N=C(C)/C=N/N=C(/N)S", "values": [
      {"measurement": "Dose", "setting": "[1]", "result": 1.81, "unit": "%"},
      {"measurement": "Dose", "setting": "[2]", "result": 1.72, "unit": "%"},
      {"measurement": "Dose", "setting": "[3]", "result": 2.86, "unit": "%"},
      {"measurement": "Dose", "setting": "[4]", "result": 1.67, "unit": "%"},
      {"measurement": "Dose", "setting": "[5]", "result": 2.59, "unit": "%"},
      {"measurement": "Dose", "setting": "[6]", "result": 2.84, "unit": "%"}
    ]},
    {"molecule": "Copper complex of Propane-1,2-diylidene-N-thiourea-N-amino-methylaminomethanethione [listing 2 of 2 here]", "values": [
      {"measurement": "Free complex", "setting": "[7]", "result": 57.4, "unit": "%"},
      {"measurement": "Free complex", "setting": "[8]", "result": 10.4, "unit": "%"}
    ]},
    {"molecule": "Propyl glyoxal bis(thiosemicarbazone)(67Cu-n-PrTS)", "values": [
      {"measurement": "Free complex", "setting": "[7]", "result": 30.3, "unit": "%"},
      {"measurement": "Free complex", "setting": "[8]", "result": 37, "unit": "%"}
    ]},
    {"molecule": "C/N=C(\\S)N/N=C/C(C)=N/N/C(S)=N/C", "values": [
      {"measurement": "Dose", "setting": "[1]", "result": 3, "unit": "%"},
      {"measurement": "Dose", "setting": "[2]", "result": 3, "unit": "%"},
      {"measurement": "Dose", "setting": "[3]", "result": 3.4, "unit": "%"},
      {"measurement": "Dose", "setting": "[4]", "result": 3.2, "unit": "%"},
      {"measurement": "Dose", "setting": "[5]", "result": 3.3, "unit": "%"},
      {"measurement": "Dose", "setting": "[6]", "result": 2.7, "unit": "%"}
    ]}
  ]
}
